Here are results for three compounds from publication PMC4452166 (Cancer Science, 2015).

pIC50: −log10 of the molar value.

The pIC50 is the negative decadic logarithm of the IC50, by convention in mol/L.

The conditions of series [1]: in vivo; cited from earlier work.
The next series concerns HUT78 cells. Description: MTT cytotoxicity assay, HUT78. It is filed as cell-based, human. The note with it: read-out: IC50 (cytotoxicity), HUT78, 48 h. In a few lines: (§1)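 Leukemia lines kept in RPMI medium with 10% FBS and antibiotics, 37°C, 5% CO2. Cells plated directly with test compound and incubated 48 h at 37°C. MTT added for 4 h; formazan dissolved overnight at room temperature in extraction solution (40% dimethylformamide, 2% acetic acid, 0.03 M HCl, 20% SDS); OD 570 nm. Means ± SD, n = 3.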

A further series has as its system HEK293 cells. Description: MTT cytotoxicity assay, HEK293. It is filed as cell-based, human. The note with it: for pIC50: read-out: IC50 (cytotoxicity), HEK293, 48 h. In a few lines: (§2)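 Human epithelia-derived lines grown in 10% FBS media at 37°C, 5% CO2: FLC-4 in DMEM/F12, MCF7 in Eagle's MEM + 10 μg/mL insulin, HCT116 in McCoy's 5A, AGS/HEK293 in DMEM, TE4 in RPMI. Cells seeded 24 h before test compound, then exposed 48 h at 37°C. MTT 4 h; overnight solubilisation (DMF/acetic acid/HCl/SDS); OD 570 nm. n = 3. IC20 reported as maximum tolerated concentration.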

The subject of series [2] is HPB-ALL cells. Description: MTT cytotoxicity assay, HPB-ALL. It is filed as cell-based, human. The note with it: read-out: IC50 (cytotoxicity), 48 h. In a few lines:
as §1
For orientation: Formazan colour is commonly taken as a measure of viable cells.

The test system of series [3] is low TC4ATS-Cd-sensitive leukemia cell lines and epithelia-derived cell lines except for HEK293. It is filed as cell-based, human. The note with it: 50 μM, 24 h, western blot.
Another series deals with JKT-beta-del cells. Description: MTT cytotoxicity assay, JKT-beta-del. It is filed as cell-based, human. To be noted: read-out: IC50 (cytotoxicity), 48 h. A digest of the protocol: as §1
Another series concerns HCT116 cells. In words: MTT cytotoxicity assay, HCT116. It is filed as cell-based, human. The note with it: for pIC50: read-out: IC50 (cytotoxicity), HCT116, 48 h. A digest of the protocol:
as §2

Series [4] has as its system Jurkat cells. In words: MTT cytotoxicity assay, Jurkat. It is filed as cell-based, human. To be noted: read-out: IC50 (cytotoxicity), 48 h. A digest of the protocol: as §1
In series [5] the test system is HPB-ALL cells. Description: Western blot of activated caspase-3 and cleaved PARP, HPB-ALL. The note with it: 50 μM, 24 h. Format: cell-based, human. A digest of the protocol: (§3)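 Leukemia cells treated with test compound for 24 h. Equal protein run on reducing SDS-PAGE and transferred to PVDF. Blocked in 1% skim milk; probed for activated caspase-3, cleaved PARP and β-actin; peroxidase secondary antibody; ECL detection.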
For orientation: A western blot detects proteins with antibodies after separation by electrophoresis.

In another series the test system is HL-60 cells. In words: MTT cytotoxicity assay, HL-60. It is filed as cell-based, human. The note with it: read-out: IC50 (cytotoxicity), HL-60, 48 h. In a few lines:
as §1

A further series relates to FLC-4 cells. Description: MTT cytotoxicity assay, FLC-4. It is filed as cell-based, human. The note with it: for pIC50: read-out: IC50 (cytotoxicity), FLC-4, 48 h. In a few lines:
as §2

The next series concerns MCF7 cells. In words: MTT cytotoxicity assay, MCF7. The note with it: for pIC50: read-out: IC50 (cytotoxicity), MCF7, 48 h. It is filed as cell-based, human. A digest of the protocol: as §2
The test system of another series is TE4 cells. In words: MTT cytotoxicity assay, TE4. Format: cell-based, human. The note with it: for pIC50: read-out: IC50 (cytotoxicity), TE4, 48 h. A digest of the protocol:
as §2

Another series deals with PEER cells. Description: MTT cytotoxicity assay, PEER. It is filed as cell-based, human. To be noted: read-out: IC50 (cytotoxicity), 48 h. A digest of the protocol: as §1
Another series has as its system AGS cells. Description: MTT cytotoxicity assay, AGS. It is filed as cell-based, human. To be noted: for pIC50: read-out: IC50 (cytotoxicity), 48 h. In a few lines: as §2
Series [6] has as its system Jurkat cells. In words: Jurkat xenograft model in SCID mice. Format: in vivo. To be noted: for tumor weight vs vehicle: day 35 after inoculation; for Survival: tumor-bearing SCID mice. A digest of the protocol:
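Six-week-old female SCID mice inoculated s.c. with 5 × 10^7 Jurkat cells. From day 20, mice received saline vehicle, test compound 13 mg/kg (13 μmol/kg) or CdCl2 3 mg/kg (13 μmol/kg) i.p. three times weekly for 2 weeks, n = 5 per group. Body weight and tumor size taken three times weekly; volume = long × short² × 1/2. Killed on day 35; tumors, liver, kidney, spleen and lung weighed. Student's t-test.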

In series [7] the test system is Jurkat cells. In words: Western blot of activated caspase-3 and cleaved PARP, Jurkat. Format: cell-based, human. The note with it: 24 h. A digest of the protocol: as §3
Series [8] relates to Jurkat cells. In words: Lactate dehydrogenase. It is filed as cell-based, human. The note with it: 48 h.
Series [9] concerns caspase-3 in Jurkat cells. Description: Caspase-3 activity assay with fluorogenic substrate in cell lysates. Format: cell-based, human. The note with it: Ac-DEVD-MCA substrate.
Setting [10] is: 13 μmol/kg i.p. three times weekly for 2 weeks.

In the case of `O=S(=O)(O)c1cc2c(O)c(c1)Cc1cc(S(=O)(=O)O)cc(c1O)Cc1cc(S(=O)(=O)O)cc(c1O)Cc1cc(S(=O)(=O)O)cc(c1O)C2` [C4ATS, p-tetrasulfonated calix[4]arene], the “dose without toxic effects, acute toxicity” value in [1] was no less than 100 mg/kg.
With `[Cl][Cd][Cl]` [CdCl2, Cadmium chloride, reference compound], the pIC50 in the series with HUT78 cells was 4.60; in the series on HEK293 cells, 5.72; with HPB-ALL cells [2], 5.01; in the series on JKT-beta-del cells, 4.52; in the series on HCT116 cells, 4.33; in the series with Jurkat cells [4], 5.19. Besides, the pIC50 was 4.57 in the series with HL-60 cells; 3.97 in the series on FLC-4 cells; 4.44 in the series on MCF7 cells; 3.89 with TE4 cells; 4.55 in the series on PEER cells; 4.22 in the series on AGS cells. Also, the “apoptotic events (caspase-3 activation, PARP cleavage)” value in series [3] is listed as “not elicited”. In addition, the “caspase-3 activation and cleavage of PARP” value with HPB-ALL cells [5] is given as “induced”. Also, the “renal atrophy (relative kidney weight)” value in the series on Jurkat cells [6] (setting [10]) is “notably induced renal atrophy”. Moreover, the “tumor weight vs vehicle” value with Jurkat cells [6] (setting [10]) was “non-significant decrease”. The Survival in the series on Jurkat cells [6] (setting [10]) is on record as 3/5.
Take “cadmium-coordinated thiacalix[4]arene tetrasulfate [TC4ATS-Cd]”: the pIC50 in the series with HUT78 cells is 4.46; in the series with HEK293 cells, 4.82; with HPB-ALL cells [2], 4.77; in the series with JKT-beta-del cells, 3.56; in the series on HCT116 cells, 2.82; in the series with Jurkat cells [4] it was 5.16. The pIC50 with HL-60 cells was 4.09; in the series with FLC-4 cells, 2.61; in the series with MCF7 cells it was 2.66; in the series with TE4 cells it was 2.67; with PEER cells it was 3.84; in the series with AGS cells, 3.02. The IC20 with HEK293 cells (read-out: maximum tolerated concentration (=IC20 value), HEK293, 48 h) worked out at 6.8 µM; with HCT116 cells (read-out: maximum tolerated concentration (=IC20 value), HCT116, 48 h), 280 µM; in the series on FLC-4 cells (read-out: maximum tolerated concentration (=IC20 value), FLC-4, 48 h) it was 667 µM; with MCF7 cells (read-out: maximum tolerated concentration (=IC20 value), MCF7, 48 h), 1330 µM; in the series on TE4 cells (read-out: maximum tolerated concentration (=IC20 value), TE4, 48 h), 454 µM; in the series on AGS cells (read-out: maximum tolerated concentration (=IC20 value), 48 h), 505 µM. The “apoptotic events (caspase-3 activation, PARP cleavage)” value in series [3] is “not elicited”. In the series with Jurkat cells [7], the “cleavage of PARP” value is “consistently and markedly upregulated”. Besides, the “levels of activated caspase-3 protein” value in the series with Jurkat cells [7] is given as “upregulated”. In addition, the LDH release result in the series on Jurkat cells [8] is “increased LDH release from Jurkat cells in a dose-dependent manner”. In addition, the caspase-3 proteolytic activity entry in series [9] was “increased its proteolytic activity”. In addition, in the series with HPB-ALL cells [5], the “caspase-3 activation and cleavage of PARP” value is “induced”. Moreover, the “body weight changes vs vehicle” value in the series with Jurkat cells [6] (setting [10]) is reported as “no significant difference”. Also, the “renal atrophy (relative kidney weight)” value in the series on Jurkat cells [6] (setting [10]) is given as “no significant atrophy”. Further, the “tumor weight vs vehicle” value in the series on Jurkat cells [6] (setting [10]) was “significantly lower”. Further, the “tumor growth of Jurkat cells” value in the series on Jurkat cells [6] (13 mg/kg, xenograft model in mice) is “significantly suppressed”. Further, the Survival with Jurkat cells [6] (setting [10]) was 5/5.
